We go through 13 compounds from ChEMBL document CHEMBL2203235, “Optimization of a natural product-based class of γ-secretase modulators” (J Med Chem, 2012).

The test system of one data set is Liver microsomes. Kind of data set: Metabolic stability in human liver microsomes at 1 uM after 60 mins by LC/MS/MS analysis. As to conditions: 1 h. (In general: Liver microsomes are vesicles of endoplasmic reticulum, rich in cytochrome P450 enzymes.)
For data set [1], the system named is CHO-2B7. In words: Modulation of gamma secretase in CHO-2B7 cells assessed as reduction in amyloid beta 40 level at 4 uM after 5 hrs by MSD ELISA. More on the design: scale not given: the % may be the effect or the level left. Conditions: Cricetulus griseus. The class given is cell-based. A general note: An ELISA detects its analyte on a solid surface through an enzyme-linked reagent.

A short description of data set [2]: Modulation of gamma secretase in CHO-2B7 cells assessed as reduction in amyloid beta 42 level after 5 hrs by MSD ELISA. The class given is cell-based. As to conditions: Cricetulus griseus, CHO-2B7, 5 h.
Data set [3] in a line: Modulation of gamma-secretase assessed as reduction in amyloid beta 40 level by cell based assay.
A short description of data set [4]: Modulation of gamma-secretase assessed as reduction in amyloid beta 42 level by cell based assay.
Data set [5] is described as follows: Modulation of gamma-secretase assessed as increase in amyloid beta 38 level by cell based assay.
Data set [6] can be described thus: Modulation of gamma-secretase assessed as increase in amyloid beta 38 level at 800 nM by cell based assay relative to control.
Data set [7] concerns CHO-2B7. In words: Modulation of gamma secretase in CHO-2B7 cells assessed as reduction in amyloid beta 40 level at 4 mM after 5 hrs by MSD ELISA. The class given is cell-based. More on the design: scale not given: the % may be the effect or the level left. As to conditions: Cricetulus griseus.
Data set [8] deals with CHO-2B7. Kind of data set: Modulation of gamma secretase in CHO-2B7 cells assessed as reduction in amyloid beta 40 level at 100 uM after 5 hrs by MSD ELISA. As to conditions: Cricetulus griseus. The class given is cell-based. More on the design: scale not given: the % may be the effect or the level left.
Data set [9] can be described thus: Metabolic stability in human liver microsomes assessed as compound remaining at 1 uM at 60 mins by LC/MS/MS analysis in absence of NADPH. The class given is ADME, Microsome. Conditions: liver microsomes, read-out: Stability. In outline:
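Human liver microsomes were run without NADPH as a qualitative read of susceptibility to enzymatic hydrolysis. The read-out was percent parent remaining at 60 min.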

Data set [10] deals with CHO-2B7. Kind of data set: Modulation of gamma secretase in CHO-2B7 cells assessed as reduction in amyloid beta 42 level at 4 uM after 5 hrs by MSD ELISA. The class given is cell-based. Further details: scale not given: the % may be the effect or the level left. As to conditions: Cricetulus griseus.
A short description of data set [11]: Plasma concentration in CD1 mouse at 3 mg/kg, iv at 6 hrs. The class given is ADME, organism-based. More on the design: dose 3 mg/kg, route intravenous. In outline: (§1)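 CD-1 mice dosed by the IV route. Plasma and brain drug concentrations were measured at 6 h post dose, or at 2 h for one analogue. The brain-to-plasma ratio was calculated from these concentrations and used to rank CNS penetration.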

Data set [12] can be described thus: Modulation of gamma secretase in CHO-2B7 cells assessed as reduction in amyloid beta 40 level after 5 hrs by MSD ELISA. The class given is cell-based. As to conditions: Cricetulus griseus, CHO-2B7, 5 h.
Data set [13] is described as follows: Ratio of drug uptake in brain to plasma in CD1 mouse at 3 mg/kg, iv at 6 hrs. The class given is ADME, organism-based. More on the design: dose 3 mg/kg, route intravenous. As to conditions: brain and plasma, read-out: BPR. In outline:
as §1

The nature of data set [14]: Drug uptake in CD1 mouse brain at 3 mg/kg, iv at 6 hrs. Further details: dose 3 mg/kg, route intravenous. The class given is ADME, organism-based. Conditions: read-out: Drug uptake. In outline: as §1
Data set [15] has as its system CHO-2B7. Kind of data set: Modulation of gamma secretase in CHO-2B7 cells assessed as reduction in amyloid beta 40 level at 20 mM after 5 hrs by MSD ELISA. The class given is cell-based. Conditions: Cricetulus griseus. More on the design: scale not given: the % may be the effect or the level left.

As usually defined, the IC50 is the concentration that inhibits the measured activity by half.

For `CCO[C@@H]([C@H]1C[C@@H](C)[C@H]2[C@H](O1)[C@H](O)[C@@]1(C)[C@@H]3CC[C@H]4C(C)(C)[C@@H](OC(=O)NCCN5CCC5)CC[C@@]45C[C@@]35CC[C@]21C)C(C)(C)O`, in the data set on Liver microsomes, the Stability entry is “Stable”. In the data set on CHO-2B7 [1], the Activity stood at 41%. Also, the IC50 in data set [2] came out at 220 nM.

With `CC(=O)O[C@@H]([C@H]1C[C@@H](C)C2=C(O1)[C@H](O)[C@@]1(C)[C@@H]3CC[C@H]4C(C)(C)[C@@H](O[C@@H]5OC[C@@H](O)[C@H](O)[C@H]5O)CC[C@@]45C[C@@]35CC[C@]21C)C(C)(C)O`, the IC50 in [3] stood at 2700 nM; in data set [4] it was 100 nM; in [5], 61 nM.

Regarding `COc1cc(/C=C2\CCCN([C@@H](C)c3ccc(F)cc3)C2=O)ccc1-n1cnc(C)c1`, the Activity in data set [6] was 280%. Besides, the IC50 turned out to be 280 nM in [3] and 62 nM in data set [4].

Turning to `CC(C)CC[C@H](c1ccc(Cl)cc1)N1CC[C@@H](CC(=O)O)C[C@H]1c1ccc(C(F)(F)F)cc1`, the Activity in data set [6] amounted to 280%. Further, the figures for the IC50 in [3] and in data set [4] were 8400 nM and 100 nM, respectively.

Turning to `CCO[C@@H]([C@H]1C[C@@H](C)[C@H]2[C@H](O1)[C@H](O)[C@@]1(C)[C@@H]3CC[C@H]4C(C)(C)[C@@H](O[C@H]5CN(CC(F)F)CCO5)CC[C@@]45C[C@@]35CC[C@]21C)C(C)(C)O`, the Stability result with Liver microsomes is reported as “Stable”. In the data set with CHO-2B7 [7], the Activity was found to be 37%. Also, the IC50 in data set [2] was determined as 540 nM.

For the compound `CC(=O)OC[C@H]1C[C@@H](C)[C@H]2[C@H](O1)[C@H](O)[C@@]1(C)[C@@H]3CC[C@H]4C(C)(C)[C@@H](O[C@H]5CN(C(=O)CC6CC6)CCO5)CC[C@@]45C[C@@]35CC[C@]21C`, the Activity in the data set on CHO-2B7 [8] is 66%. For the same compound, the remaining at 1 h, 1 µM in [9] came to 23%. In [2], the IC50 is 240 nM.

With `C[C@@H]1C[C@H]([C@H](O)C(C)(C)O)O[C@H]2[C@H]1[C@@]1(C)CC[C@@]34C[C@@]35CC[C@H](O[C@H]3CN(C(=O)CC6CC6)CCO3)C(C)(C)[C@@H]5CC[C@H]4[C@]1(C)[C@H]2O`, the Activity with CHO-2B7 [10] was 40%. In addition, in [2], the IC50 was found to be 70 nM.

For the compound `CCO[C@@H]([C@H]1C[C@@H](C)[C@H]2[C@H](O1)[C@H](O)[C@@]1(C)[C@@H]3CC[C@H]4C(C)(C)[C@@H](O[C@H]5CN(CC(=O)N6CCC6)CCO5)CC[C@@]45C[C@@]35CC[C@]21C)C(C)(C)O`, the Stability entry in the data set on Liver microsomes was “Stable”. For the same compound, the Activity in the data set on CHO-2B7 [7] was 39%. Besides, the IC50 in data set [2] came to 250 nM.

Take `CCO[C@@H]([C@H]1C[C@@H](C)[C@H]2[C@H](O1)[C@H](O)[C@@]1(C)[C@@H]3CC[C@H]4C(C)(C)[C@@H](O[C@H]5CNCCO5)CC[C@@]45C[C@@]35CC[C@]21C)C(C)(C)O`: the concentration at 6 h came to 192 nM in [11] and 320 nM in data set [14]. In addition, the Stability result in the data set with Liver microsomes is reported as “Stable”. Also, the figures for the IC50 in [12] and in data set [2] were 1400 nM and 91 nM, respectively. The Kp at 6 h in data set [13] is 1.67. Moreover, in data set [9], the remaining at 1 h, 1 µM amounted to 28%.

In the case of `CC(C)C[C@H](C(=O)O)c1cc(-c2ccc(C(F)(F)F)cc2)cc(-c2ccc(C(F)(F)F)cc2)c1`, in data set [6], the Activity worked out at 240%. Further, the IC50 came to 9100 nM in [3] and 260 nM in data set [4].

As to `CCO[C@@H]([C@H]1C[C@@H](C)[C@H]2[C@H](O1)[C@H](O)[C@@]1(C)[C@@H]3CC[C@H]4C(C)(C)[C@@H](O[C@H]5CN(C6COC6)CCO5)CC[C@@]45C[C@@]35CC[C@]21C)C(C)(C)O`, the concentration at 6 h in data set [11] came to 24 nM; in data set [14] it was 12 nM. In addition, in the data set with Liver microsomes, the Stability result is on record as “Stable”. Further, the IC50 in data set [12] worked out at 4600 nM; in data set [2], 270 nM. Moreover, in [13], the Kp at 6 h stood at 0.5. Also, the remaining at 1 h, 1 µM in data set [9] amounted to 94%.

Turning to `CCO[C@@H]([C@H]1C[C@@H](C)[C@H]2[C@H](O1)[C@H](O)[C@@]1(C)[C@@H]3CC[C@H]4C(C)(C)[C@@H](O[C@H]5CN(CC(=O)N(C)C)CCO5)CC[C@@]45C[C@@]35CC[C@]21C)C(C)(C)O`, the Stability result in the data set with Liver microsomes is listed as “Stable”. For the same compound, the Activity with CHO-2B7 [7] is 38%. In data set [2], the IC50 came to 270 nM.

In the case of `CCO[C@@H]([C@H]1C[C@@H](C)[C@H]2[C@H](O1)[C@H](O)[C@@]1(C)[C@@H]3CC[C@H]4C(C)(C)[C@@H](O[C@H]5CN(CC(F)(F)F)CCO5)CC[C@@]45C[C@@]35CC[C@]21C)C(C)(C)O`, the Stability entry in the data set on Liver microsomes is listed as “Stable”. Also, the Activity with CHO-2B7 [15] came out at 44%. Moreover, the IC50 in [2] is 2300 nM.
